Measurements taken from ChEMBL document CHEMBL1124968, “Synthesis and biological activity of new HMG-CoA reductase inhibitors. 2. Derivatives of 7-(1H-pyrrol-3-yl)-substituted-3,5-dihydroxyhept-6(E)-enoic (-heptanoic) acids” (J Med Chem, 1990).

Experiments:
[1] = target: T1, 3-hydroxy-3-methylglutaryl-coenzyme A reductase (Rattus norvegicus, UniProt P51639); assay: In vitro inhibition of HMG-CoA reductase of rat liver
T1 sequence (P51639 whole entry): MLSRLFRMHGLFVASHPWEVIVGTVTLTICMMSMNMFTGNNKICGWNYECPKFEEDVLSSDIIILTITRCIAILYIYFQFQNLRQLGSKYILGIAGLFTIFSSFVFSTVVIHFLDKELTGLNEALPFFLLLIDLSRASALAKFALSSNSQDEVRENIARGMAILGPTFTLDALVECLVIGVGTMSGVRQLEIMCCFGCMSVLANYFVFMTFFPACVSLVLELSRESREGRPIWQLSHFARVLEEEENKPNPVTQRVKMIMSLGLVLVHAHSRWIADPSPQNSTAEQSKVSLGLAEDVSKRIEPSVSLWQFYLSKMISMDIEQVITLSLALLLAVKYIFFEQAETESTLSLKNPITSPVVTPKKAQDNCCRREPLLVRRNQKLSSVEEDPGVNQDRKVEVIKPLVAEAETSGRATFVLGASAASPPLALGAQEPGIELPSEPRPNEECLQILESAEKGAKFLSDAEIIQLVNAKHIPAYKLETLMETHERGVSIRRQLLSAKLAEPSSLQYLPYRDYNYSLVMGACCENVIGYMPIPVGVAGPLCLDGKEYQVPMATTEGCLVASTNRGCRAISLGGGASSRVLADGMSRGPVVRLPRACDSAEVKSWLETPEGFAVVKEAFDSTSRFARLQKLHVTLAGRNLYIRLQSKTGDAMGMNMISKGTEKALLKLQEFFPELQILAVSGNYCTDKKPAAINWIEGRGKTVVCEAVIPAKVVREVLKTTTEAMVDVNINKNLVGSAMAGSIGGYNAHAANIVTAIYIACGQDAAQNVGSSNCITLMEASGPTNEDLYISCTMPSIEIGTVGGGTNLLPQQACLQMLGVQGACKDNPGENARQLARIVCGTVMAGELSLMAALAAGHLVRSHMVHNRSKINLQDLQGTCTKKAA

Rattus norvegicus [2] = assay: Inhibition of hepatic cholesterol de novo synthesis in male rats after po administration; values are per cent of control
[3] = target: T2, 3-hydroxy-3-methylglutaryl-coenzyme A reductase (Rattus norvegicus) (UniProt P51639); assay: In vitro inhibition of solubilized, partially purified rat liver HMG-CoA reductase relative to mevinolin
T2 sequence (whole entry): T1 sequence (P51639 whole entry)

[4] = target: T3, 3-hydroxy-3-methylglutaryl-coenzyme A reductase (Homo sapiens) (UniProt P04035); assay: Inhibition of cellular HMG-CoA reductase in cultures of hepatic cells (HEP G2, a human hepatoma cell line) relative to mevinolin; type: cell-based
T3 sequence (whole entry): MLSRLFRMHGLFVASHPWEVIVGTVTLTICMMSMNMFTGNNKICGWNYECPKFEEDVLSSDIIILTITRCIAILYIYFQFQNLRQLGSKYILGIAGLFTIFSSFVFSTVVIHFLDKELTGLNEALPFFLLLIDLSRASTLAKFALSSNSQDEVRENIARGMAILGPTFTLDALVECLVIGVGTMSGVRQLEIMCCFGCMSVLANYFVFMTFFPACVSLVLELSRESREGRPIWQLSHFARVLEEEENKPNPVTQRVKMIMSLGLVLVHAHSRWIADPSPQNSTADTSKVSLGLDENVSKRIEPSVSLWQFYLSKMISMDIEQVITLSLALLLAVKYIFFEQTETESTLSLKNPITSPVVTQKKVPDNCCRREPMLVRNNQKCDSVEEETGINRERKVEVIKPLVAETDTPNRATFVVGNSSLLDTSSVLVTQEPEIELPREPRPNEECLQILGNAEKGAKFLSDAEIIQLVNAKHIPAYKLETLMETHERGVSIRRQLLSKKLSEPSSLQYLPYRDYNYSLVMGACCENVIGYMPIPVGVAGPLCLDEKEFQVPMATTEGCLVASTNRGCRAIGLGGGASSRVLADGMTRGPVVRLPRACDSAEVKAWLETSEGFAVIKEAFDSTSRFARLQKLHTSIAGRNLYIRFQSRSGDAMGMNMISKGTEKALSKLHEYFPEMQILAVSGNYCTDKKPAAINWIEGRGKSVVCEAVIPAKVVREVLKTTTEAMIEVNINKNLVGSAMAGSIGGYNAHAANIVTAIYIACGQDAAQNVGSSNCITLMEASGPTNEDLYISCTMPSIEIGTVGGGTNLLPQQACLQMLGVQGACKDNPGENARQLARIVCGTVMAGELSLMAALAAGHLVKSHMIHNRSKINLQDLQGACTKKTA
Outline: (§1)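 HEP G2 human hepatoma cells in culture; cellular HMG-CoA reductase inhibition read as reduced incorporation of sodium [14C]acetate into cholesterol; IC50 values varied somewhat between cell batches. Assay system as in the preceding paper.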

[5] = target: T4, 3-hydroxy-3-methylglutaryl-coenzyme A reductase (Homo sapiens, UniProt P04035); assay: Inhibition of cellular HMG-CoA reductase in cultures of hepatic cells (HEP G2, a human hepatoma cell line); type: cell-based; outline: as §1
T4 sequence (P04035 whole entry): T3 sequence (whole entry)

Canis familiaris [6] = assay: Percent decrease in plasma LDL-cholesterol in dog was determined after oral administration of a dose of 10 mg/kg for 19 days; type: functional, Canis lupus familiaris; design: scale not given: the % may be the effect or the level left
Outline: (§2)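 Normally fed male beagle dogs (n = 4) given drug orally each day (20 mg/kg for 14 days or 10 mg/kg for 19 days); plasma LDL- and HDL-cholesterol followed as percent change.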

Canis familiaris [7] = assay: Percent increase in plasma HDL-cholesterol in dog was determined after oral administration of a dose of 10 mg/kg for 19 days; type: functional, Canis lupus familiaris; outline: as §2
Oryctolagus cuniculus [8] = assay: Percent decrease in total plasma cholesterol in rabbit was determined after oral administration of a dose of 10 mg/kg for 6 days; type: functional; design: scale not given: the % may be the effect or the level left
Outline: (§3)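 Normally fed normolipemic rabbits given oral doses repeatedly (20 mg/kg for 10 days, n = 6; 10 mg/kg for 6 days, n = 4); total plasma cholesterol decrease expressed as percent.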

Rattus norvegicus [9] = assay: Inhibition of hepatic cholesterol de novo synthesis in male rats after po administration,; values are per cent of control
Canis familiaris [10] = assay: Percent decrease in plasma LDL-cholesterol in dog was determined after oral administration of a dose of 20 mg/kg for 14 days; type: functional, Canis lupus familiaris; design: scale not given: the % may be the effect or the level left; outline: as §2
Canis familiaris [11] = assay: Percent increase in plasma HDL-cholesterol in dog was determined after oral administration of a dose of 20 mg/kg for 14 days; type: functional, Canis lupus familiaris; outline: as §2
Oryctolagus cuniculus [12] = assay: Percent decrease in total plasma cholesterol in rabbit was determined after oral administration of a dose of 20 mg/kg for 10 days; type: functional; design: scale not given: the % may be the effect or the level left; outline: as §3
Rattus norvegicus [13] = assay: Inhibition of hepatic cholesterol de novo synthesis in male rats after po administration, relative to mevinolin; type: functional
Outline: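 Male rats dosed orally. […] Dose 5 mg/kg bw for lactone form, optically pure; 10 mg/kg bw for racemic sodium salts. Potency expressed against optically pure mevinolin tested under the same conditions.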

Row | SMILES | IC50 [1] | Relative potency [3] | Relative potency [4] | IC50 [5] | other results
1 | Cc1c(-c2ccc(F)cc2)c(CC[C@@H](O)C[C@@H](O)CC(=O)O)c(C(C)C)n1-c1ccccc1 (racemic) [listing 1 of 2 here] | 5 nM |  |  |  | 
2 | CC(C)c1c(/C=C/[C@@H](O)C[C@@H](O)CC(=O)[O-])c(-c2ccc(F)cc2)cn1-c1ccccc1.[Na+] |  |  |  |  | level, % of control (Rattus norvegicus [2]): 5.5%
3 | Cc1c(-c2ccc(F)cc2)c(CC[C@@H](O)C[C@@H](O)CC(=O)O)c(C(C)C)n1-c1ccccc1 (racemic) [listing 2 of 2 here] |  | 149 |  |  | 
4 | Cc1c(-c2ccc(F)cc2)c(CC[C@@H](O)C[C@@H](O)CC(=O)O)c(C(C)C)n1-c1ccccc1 [listing 1 of 2 here] |  | 300 |  |  | 
5 | CC(C)c1c(CC[C@@H](O)C[C@@H](O)CC(=O)O)c(-c2ccc(F)cc2)cn1C(C)C (racemic) |  | 42 | 2500 |  | 
6 | Cc1c(/C=C/[C@@H](O)C[C@@H](O)CC(=O)O)c(-c2ccc(F)cc2)c(C)n1-c1ccccc1 | 250 nM | 3 | 1 | 5000 nM | 
7 | CC[C@H](C)C(=O)O[C@H]1C[C@@H](C)C=C2C=C[C@H](C)[C@H](CC[C@@H]3C[C@@H](O)CC(=O)O3)[C@H]21 [LOVASTATIN] |  |  |  |  | Activity (Canis familiaris [6]): -18%; Activity (Canis familiaris [7]): 2%; Activity (Oryctolagus cuniculus [8]): 25%; level, % of control (Rattus norvegicus [9]): 14%
8 | Cc1c(/C=C/[C@@H](O)C[C@@H](O)CC(=O)O)c(-c2ccc(F)cc2)cn1C(C)C | 330 nM | 2 | 1 | 6000 nM | 
9 | Cc1c(CC[C@@H](O)C[C@@H](O)CC(=O)O)c(-c2ccc(F)cc2)cn1C(C)C | 100 nM | 9 | 19 | 270 nM | 
10 | CC(C)c1c(CCC(O)CC(O)CC(=O)[O-])c(-c2ccc(F)cc2)cn1-c1ccccc1.[Na+] (racemic) | 6 nM | 128 | > 500 | < 10 nM | Activity (Canis familiaris [10]): 48%; Activity (Canis familiaris [11]): 14%; Activity (Oryctolagus cuniculus [12]): 34%; Relative potency (Rattus norvegicus [13]): 250; level, % of control (Rattus norvegicus [2]): 5.6%
11 | CC(C)c1c(CC[C@@H](O)C[C@@H](O)CC(=O)[O-])c(-c2ccc(F)cc2)cn1C(C)C.[Na+] (racemic) | 18 nM |  |  | 2 nM | Activity (Oryctolagus cuniculus [8]): 42%; Relative potency (Rattus norvegicus [13]): 156; level, % of control (Rattus norvegicus [2]): 9%
12 | CC(C)c1c(/C=C/[C@H](O)C[C@@H](O)CC(=O)O)c(-c2ccc(F)cc2)cn1C1CCCCC1 | 69 nM | 12 | 47 | 106 nM | 
13 | CC(C)c1c(CC[C@@H](O)C[C@@H](O)CC(=O)O)c(-c2ccc(F)cc2)cn1-c1ccccc1 | 3 nM | 257 |  |  | 
14 | CC(C)c1c(CC[C@@H](O)C[C@@H](O)CC(=O)O)c(-c2ccc(F)cc2)cn1C(C)C [listing 1 of 2 here] |  | 85 |  |  | 
15 | Cc1c(CC[C@@H](O)C[C@@H](O)CC(=O)O)c(-c2ccc(F)cc2)c(C)n1-c1ccccc1 | 70 nM | 11 | 9 | 570 nM | 
16 | CC(C)c1c(CC[C@@H](O)C[C@@H](O)CC(=O)O)c(-c2ccc(F)cc2)cn1C(C)C [listing 2 of 2 here] | 9 nM |  |  |  | 
17 | CC(C)c1c(CC[C@@H](O)C[C@@H](O)CC(=O)[O-])c(-c2ccc(F)cc2)cn1C1CCCCC1.[Na+] |  |  |  |  | level, % of control (Rattus norvegicus [2]): 6%
18 | Cc1c(-c2ccc(F)cc2)c(CC[C@@H](O)C[C@@H](O)CC(=O)O)c(C(C)C)n1-c1ccccc1 [listing 2 of 2 here] | 2.5 nM |  |  |  | 
